Screens as filed in PubChem BioAssay.
In the library only some 6.4% were active in any assay of this set; here they are far more common.
PLK1 inh = inhibitors of human PLK1 kinase; P53350; recombinant PLK1 kinase, TR-FRET peptide phosphorylation; inhibition, % at 10 µM; hit rate 0.53% among 97,000;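 active = inhibition of 50% or more in the single-concentration screen; inactive = inhibition below 50%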;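 note: 0% = DMSO max control and 100% = H-89 dihydrochloride min control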
Target sequence (P53350 whole entry, looked up): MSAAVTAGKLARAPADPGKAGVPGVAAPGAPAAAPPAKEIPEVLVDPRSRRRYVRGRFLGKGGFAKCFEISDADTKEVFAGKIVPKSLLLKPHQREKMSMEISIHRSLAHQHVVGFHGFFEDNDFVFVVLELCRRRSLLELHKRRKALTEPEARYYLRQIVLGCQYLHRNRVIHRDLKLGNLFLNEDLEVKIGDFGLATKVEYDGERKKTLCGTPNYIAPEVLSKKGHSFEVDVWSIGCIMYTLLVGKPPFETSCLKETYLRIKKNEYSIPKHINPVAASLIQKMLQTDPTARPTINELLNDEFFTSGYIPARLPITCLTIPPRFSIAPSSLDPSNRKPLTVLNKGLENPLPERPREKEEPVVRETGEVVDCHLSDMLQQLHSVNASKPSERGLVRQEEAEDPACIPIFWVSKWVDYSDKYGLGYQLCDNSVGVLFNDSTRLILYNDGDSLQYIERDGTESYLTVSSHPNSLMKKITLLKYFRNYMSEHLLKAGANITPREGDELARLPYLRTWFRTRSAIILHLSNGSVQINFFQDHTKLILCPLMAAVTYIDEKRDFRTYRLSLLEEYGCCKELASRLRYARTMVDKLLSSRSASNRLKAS
PLK1 PBD inh = inhibitors of human Plk1 polo box domain binding; Plk1 PBD phosphopeptide binding, fluorescence polarization; inhibition, %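 (tested at about 20 µM)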; hit rate 0.13% among 97,000; P53350; AID 693; in the data active = inhibition above about 34%, passing the limit was not always enough
EphB4 ephrin blk = blocks human EphB4 binding to ephrin-B2. EphB4 LBD / TNYL-RAW-Alexa532 peptide, fluorescence polarization. inhibition, % at 7 µM. hit rate 0.15% among 97,000. P54760;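 active = inhibition above the screen-wide mean inhibition plus 3 SD, cut at about 15% in these data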;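 note: 0% = DMSO wells and 100% = excess unlabeled TNYL-RAW peptide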
PostGolgi yeast = growth inhibition of a yeast mutant, post-Golgi transport screen. post-Golgi transport phenotypic cell assay. inhibition, % at 10 µM. hit rate 0.9% among 98,000. AID 739;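 note: yeast cells grown in 1536-well plates; yeast grown about 18 h at 30C before absorbance read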
Rev-RRE block = disrupts HIV-1 Rev binding to RRE RNA. P05866. hit rate 0.79% among 97,000. inhibition, % at 8 µM. Rev peptide-RRE RNA binding, FRET. AID 704;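 active = inhibition above the screen-wide mean plus 3 SD, cut at about 35% in these data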;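 note: 0% = median DMSO wells and 100% = median Neomycin B control wells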
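Test system – labelled RRE RNA duplex and labelled Rev peptide · Reagent – labelled Rev peptide · Doses – one concentration, 8 µM nominal · Incubation – 5 + 15 min at 25 °C · Signal – FRET fluorescence readout · Read-out basis – % inhibition of FRET ratio versus controls · Control set – DMSO wells as 0% and neomycin B wells as 100% inhibition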
PostGolgi ctrl = inhibits growth of the yeast control strain. efflux-deficient yeast background strain, growth absorbance A615, 16 h. inhibition, % at 10 µM. hit rate 5% among 98,000
* = called active by the depositor; nt = no result given; [ ] = remark or other dose. Cut-off read from the data, not from the text of the source, unless noted: active = inhibition above about 30%; inactive = the rest.

SMILES | PLK1 inh | PLK1 PBD inh | EphB4 ephrin blk | PostGolgi yeast | Rev-RRE block | PostGolgi ctrl
CC(=O)Nc1ccc(N2CCCCC2)c(C(=O)Nc2cccc(C)c2)c1 | -11.2 | -10.6 | 1.1 | -16.9 | 9.6 | 31.2*
Cc1[nH]n(-c2ccc([N+](=O)[O-])cc2)c(=O)c1C=NCCN1CCN(C(=O)c2ccccc2)CC1 | 0.1 | -6.8 | -0.9 | 1.3 | 14.2 | -0.5
CN(C)S(=O)(=O)Oc1ccsc1C(=O)Nc1ccc(Cl)c(Cl)c1 | -9.9 | -4.4 | 3.3 | -2.7 | 10.2 | 44.8*
Cc1occc1C(=O)n1cnc2ccccc21 | -6.4 | 25.4 | -2.3 | 19.7 | 6.0 | -1.2
CC1NC(=O)N(C)C2NC(=O)N(C)C(c3ccccc3)C12 (centres undefined) | nt | nt | nt | -2.8 | nt | 8.7
COc1ccc(C(=O)ON=C2CCN(c3ccc([N+](=O)[O-])cc3)CC2)cc1 | -7.8 | -1.2 | -10.5 | 5.5 | 5.8 | 35.8*
CCc1ccc(-c2cc(C(=O)Nc3c(C)n(C)n(-c4ccccc4)c3=O)c3ccccc3n2)s1 | -9.4 | -16.1 | -3.1 | -5.8 | 12.0 | 21.1
N/C(Cc1ccc(Cl)cc1Cl)=N\OC(=O)c1cccs1 | -7.0 | 9.5 | -1.3 | 19.6 | 2.0 | 58.5*
COC(=O)c1sccc1NC(=O)CSc1ccccc1NS(=O)(=O)c1ccc(Br)cc1 | -7.5 | -13.4 | -0.4 | -20.1 | 6.4 | 31.8*
Cc1ccc(S(=O)(=O)N2CCC(C(=O)Nc3nnc(C45CC6CC(CC(C6)C4)C5)s3)CC2)cc1 | -9.0 | -12.1 | -4.1 | -5.0 | 5.8 | 1.3
Clc1ccc(OCCN2CCN(c3ncnc4sccc34)CC2)cc1 | nt | nt | nt | -10.6 | nt | 33.0*
CCC(=O)NC(=S)Nc1ccc(Cl)cn1 | 0.6 | -16.4 | 6.1 | 5.3 | 4.7 | -1.0
O=C(Nc1ccc2snnc2c1)Nc1cccc2ccccc12 | 0.7 | -31.2 | -4.7 | 6.3 | 9.5 | 48.5*
Cc1cccc(C(=O)N/N=C/c2ccc(OCC(=O)N3CCCCC3)cc2)c1 | -4.1 | -7.7 | 1.6 | 7.3 | -0.9 | 10.1
Cc1ccc2nc(NC(=O)CCn3c(=O)sc4ccccc43)sc2c1 | -5.6 | -4.5 | 4.9 | 5.4 | -0.4 | 70.3*
CCN(c1ccc(C)c(C)c1)S(=O)(=O)c1c(C)[nH]c(=O)[nH]c1=O | -36.6 | -5.1 | -5.3 | 0.8 | 3.9 | 13.9
Cc1cc2ncn(/N=C/c3cc(Br)ccc3O)c2cc1C | 0.0 | 15.6 | 13.9 | 10.6 | 15.2 | 34.5*
CC(=O)CSc1nnc(Cc2ccc3c(c2)OCO3)o1 | -7.0 | -4.3 | 5.7 | nt | 6.6 | nt
CCC(C)Nc1nc(-c2cccc(OC)c2O)nc2ccccc12 (centres undefined) | -9.8 | -14.7 | 2.1 | 25.4 | 2.2 | 72.5*
CCOC(=O)c1cnc2sc3c(n2c1=O)CCCC3 | -1.6 | -2.8 | -2.5 | -1.1 | 14.1 | 10.8
O=C(CSCc1cccc(Cl)c1)N/N=C/c1ccc(OCC(=O)N2CCCCC2)cc1 | -7.6 | 7.9 | 7.0 | -2.0 | 8.1 | 41.6*
Cn1nc(-c2ccc(Cl)cc2)c2cc(C(=O)N3CCN(c4ccccn4)CC3)sc21 | 1.3 | -8.7 | -5.6 | -4.9 | -5.6 | 52.0*
Cc1ccc(C(=O)Nc2ccc(Cc3ccncc3)cc2)cc1[N+](=O)[O-] | -2.8 | 23.8 | 0.6 | 87.2* | 4.4 | 49.9*
COC(=O)CN1C(=O)Nc2ccc(Br)cc2C1c1ccccc1Cl (centres undefined) | -5.6 | -12.8 | -2.9 | -9.3 | 0.3 | 33.4*
Cc1noc(C)c1CSc1nnc(-c2ccccc2)n1N | -6.2 | 14.2 | -3.5 | 3.8 | 8.2 | 0.4
SMILES | PLK1 inh | PLK1 PBD inh | EphB4 ephrin blk | PostGolgi yeast | Rev-RRE block | PostGolgi ctrl
O=C(Nc1nonc1NC(=O)C1CCCCC1)C1CCCCC1 | -4.3 | -22.6 | 0.7 | 1.6 | 1.0 | 8.7
CCCC(C(=O)NCc1ccco1)N(C(=O)CNS(=O)(=O)c1ccccc1)c1ccccc1OC (centres undefined) | 1.2 | -28.7 | -5.8 | -14.8 | 0.2 | 2.5
Cc1ccc2c(c1)-c1c(cnn1CC(=O)N(CCC#N)c1ccccc1)CO2 | -3.2 | -11.2 | -2.3 | 6.0 | 10.7 | 7.9
O=C(CCSc1nnc(-c2ccncc2)o1)Nc1ccc(F)cc1 | nt | nt | nt | 92.8* | nt | 89.2*
Clc1ccc2nc(-c3ccc(Br)s3)cn2c1 | -7.1 | -6.6 | -8.3 | -3.9 | 6.3 | 31.4*
CCC(=O)Nc1cc(C(=O)OC(C(=O)c2ccc(C)c(C)c2)c2ccccc2)ccc1C (centres undefined) | -10.9 | -21.5 | -4.5 | -1.1 | 1.5 | 8.7
